In paper PMC5590686 (Drug Design, Development and Therapy, 2017):

Assays:
Calu-3 cells = settings: Calu-3 monolayer, cited from earlier work
P-gp = test: Rho 123 efflux/accumulation by flow cytometry; assay type: cell-based, rat; settings: puerarin 50, peoniflorin 20, menthol 25 μg/mL
[1] = tested on: TJ proteins ZO-1, claudin-1, F-actin; test: Immunofluorescence of TJ proteins in RNECs; assay type: cell-based, rat; settings: 3 h; puerarin 50, peoniflorin 20, menthol 25 μg/mL
Outline: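 Monolayers grown on PET Transwell membranes (5×10^5 cells/cm2) were exposed to compound media for 3 h at 37°C. They were fixed in cold 4% paraformaldehyde for 30 min and blocked 1 h in goat serum. Anti-ZO-1 or anti-claudin-1 (1:100) was applied overnight at 4°C, then TRITC/FITC secondaries; F-actin was stained with phalloidin (1:150, 30 min, RT), with DAPI counterstain. Fluorescence/confocal imaging used identical settings; AOD = IntDen/Area, expressed as percentage.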

[2] = rats, cited from earlier work
[3] = Bidirectional transport of puerarin across RNEC monolayers; assay type: in vitro ADME; settings: Sprague Dawley, rat
Outline: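 RNECs from a male Sprague Dawley rat nasal epithelium, passage 2–3, were seeded at 5×10^5 cells/cm2 on collagen-coated 0.4-μm PET Transwell membranes and grown 3 days at air interface until TEER >500 Ω·cm2. Monolayers were HBSS-washed and equilibrated 30 min at 37°C. Drug was dosed apical or basolateral with shaking at 37°C, receiver sampled 30–180 min, and quantified by C18 HPLC-UV at 250 nm. Papp = regression dQ/dt over donor C and area; ER calculated from both directions.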

Row | Structure (SMILES) | effect of coadministration on Papp of puerarin (Calu-3 cells) | effect on P-gp function (Rho 123 retention) (P-gp) | immunostaining / AOD of ZO-1, claudin-1 and F-actin versus control [1] | ability of puerarin to target the brain via intranasal administration ([2]; intranasal versus injection and oral) | bioavailability of puerarin following intranasal administration ([2]; intranasal versus oral, plasma and brain by HPLC) | Papp of puerarin bidirectional transport (Calu-3 cells; both directions) [nm/s] | efflux ratio (ER) (Calu-3 cells) | Papp A→B at 180 min [3] [nm/s] | Papp B→A at 180 min [3] [nm/s] | Papp at 180 min [3] [nm/s] | efflux ratio at 180 min [3]
1 | CC1CCC(C(C)C)C(O)C1 (centres unmarked) [menthol] | significantly (P<0.05) improved | inhibited the function of P-gp | weaker than that of the control group | – | – | – | – | – | – | – | –
2 | C[C@@]12C[C@@]3(O)O[C@@H](O1)[C@]1(COC(=O)c4ccccc4)[C@H]3C[C@@]12O[C@@H]1O[C@H](CO)[C@@H](O)[C@H](O)[C@H]1O [peoniflorin] | remained unaltered | inhibited the function of P-gp | – | – | – | – | – | – | – | – | –
3 | O=c1c(-c2ccc(O)cc2)coc2c([C@@H]3O[C@H](CO)[C@@H](O)[C@H](O)[C@H]3O)c(O)ccc12 [puerarin, Puerarin] | – | inhibited the function of P-gp | – | higher than that with injection and oral administration | significantly higher than that of oral administration | < 15 | < 1.5 | 12.7 to 13.1 | 13.5 to 14.1 | < 15 | < 2
